Experiments:
[1] = tested on: L1210; test: Cytotoxicity against mouse L1210 cells after 48 hrs by MTA assay; type: functional, cell-based; conditions: L1210, 48 h
In short: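 L1210 cells maintained in RPMI 1640 plus 10% fetal calf serum, 2 mM L-glutamine, penicillin/streptomycin and 10 mM HEPES (pH 7.4). Drug given at nine serial dilutions, triplicate, for 48 h (four doubling times), then tetrazolium microculture assay. IC50 is the concentration giving 50% lower optical density than untreated controls.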

[2] = Cytotoxicity against human KB-3-1 cells after 96 hrs by MTA assay; type: functional, cell-based; conditions: KB 3-1, 96 h
In short: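 KB-3-1 cells grown in DMEM with 10% fetal calf serum, 2 mM L-glutamine, penicillin/streptomycin, 10 mM HEPES (pH 7.4). Exposed to nine serial drug dilutions in triplicate for 96 h (four doubling times); microculture tetrazolium read-out. IC50 is the concentration reducing optical density by 50% relative to untreated controls.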

SMILES | IC50 [1] [nM] | IC50 [2] [nM]
CC1(C)C=Cc2c(cc(O)c3c(=O)c4c(ccc5cc(Br)ccc54)[nH]c23)O1 | 3400 | 1700
C#CC(C)(C)Oc1cc(O)c2c(=O)c3c4ccc(Br)cc4ccc3n3c2c1C(C)(C)C3=C | 51100 | 37100
C=C1n2c3ccc4cc(Br)ccc4c3c(=O)c3c(O)cc(O)c(c32)C1(C)C | 7300 | 2500
COc1cc2c(c3c1c(=O)c1c4ccc(Br)cc4ccc1n3C)C=CC(C)(C)O2 | 490 | 1300
Cn1c2cc3ccc(Br)cc3cc2c(=O)c2c(O)cc3c(c21)C=CC(C)(C)O3 | 645 | 14300
COc1cc2c(c3c1c(=O)c1cc4cc(Br)ccc4cc1n3C)C=CC(C)(C)O2 | 2200 | 9900
COc1cc2c(c3c1c(=O)c1cc4ccccc4cc1n3C)[C@H]1OC(=O)O[C@H]1C(C)(C)O2 (racemic) | 16 | 
COc1cc2c(c3c1c(=O)c1c4ccc(Br)cc4ccc1n3C)[C@@H](O)[C@@H](O)C(C)(C)O2 (racemic) | 7600 | 5500
COc1cc2c(c3c1c(=O)c1c4ccc(Br)cc4ccc1n3C)[C@@H](OC(C)=O)[C@@H](OC(C)=O)C(C)(C)O2 (racemic) | 400 | 40
COc1cc2c(c3c1c(=O)c1c4ccc(Br)cc4ccc1n3C)[C@H]1OC(=O)O[C@H]1C(C)(C)O2 (racemic) | 80 | 15
COc1cc2c(c3c1c(=O)c1cc4cc(Br)ccc4cc1n3C)[C@@H](O)[C@@H](O)C(C)(C)O2 (racemic) | 225 | 36300
COc1cc2c(c3c1c(=O)c1cc4cc(Br)ccc4cc1n3C)[C@@H](OC(C)=O)[C@@H](OC(C)=O)C(C)(C)O2 (racemic) | 600 | 115
COc1cc2c(c3c1c(=O)c1cc4cc(Br)ccc4cc1n3C)[C@H]1OC(=O)O[C@H]1C(C)(C)O2 (racemic) | 34 | 11
COc1cc2c(c3c1c(=O)c1c4ccccc4ccc1n3C)[C@@H](OC(C)=O)[C@@H](OC(C)=O)C(C)(C)O2 (racemic) | 730 | 140
COc1cc2c(c3c1c(=O)c1c4ccccc4ccc1n3C)[C@H]1OC(=O)O[C@H]1C(C)(C)O2 (racemic) | 59 | 15
COc1cc2c(c3c1c(=O)c1cc4ccccc4cc1n3C)[C@@H](OC(C)=O)[C@@H](OC(C)=O)C(C)(C)O2 (racemic) |  | 95
COc1cc2c(c3c1c(=O)c1c4ccccc4ccc1n3C)C=CC(C)(C)O2 [BENZO[A]ACRONYCINE] |  | 8600
COc1cc2c(c3c1c(=O)c1cc4ccccc4cc1n3C)C=CC(C)(C)O2 [BENZO[B]ACRONYCINE] |  | 3400
